ChEMBL document CHEMBL4732059, “Structure-guided modification of isoxazole-type FXR agonists: Identification of a potent and orally bioavailable FXR modulator” (Eur J Med Chem, 2021)
The source made the active and inactive calls. The rule behind the calls is not given here.

Experiments:
[1] = Half life in C57BL/6J mouse at 20 mg/kg, po measured upto 24 hrs by LC-MS analysis; format: ADME, organism-based; conditions: in vivo
In short: (§1)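 Male C57BL/6J mice (22–24 g, n = 5), single oral dose 20 mg/kg in 0.5% CMC-Na PBS. Plasma sampled at 0.25, 0.5, 1, 2, 4, 8, 12 and 24 h, centrifuged, and supernatant analysed by LC-MS/MS in positive ion mode. Parameters from noncompartmental analysis; mean ± SD, n = 5.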

[2] = AUC (0 to t) in C57BL/6J mouse at 20 mg/kg, po measured upto 24 hrs by LC-MS analysis; format: ADME, organism-based; set-up: route oral, dose 20 mg/kg, time <=24; conditions: in vivo; in short: as §1
[3] = Cmax in C57BL/6J mouse at 20 mg/kg, po measured upto 24 hrs by LC-MS analysis; format: ADME, organism-based; set-up: route oral, dose 20 mg/kg, time <=24; conditions: in vivo; in short: as §1
[4] = system: HepG2; assay: Cytotoxicity against human HepG2 cells assessed as cell viability upto 40 uM after 48 hrs by MTT assay; format: cell-based; conditions: hepg2, 48 h
In short: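 HepG2 cells in DMEM/10% FBS seeded at 1×10⁵/mL and grown 24 h, then exposed to 0.1, 1, 10, 40 and 80 µM for 48 h. MTT (5 mg/mL stock) added for 4 h at 37 °C in the dark, formazan dissolved in DMSO, absorbance read at 490 nm; mean ± SD, n = 3.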

[5] = system: HepG2; assay: Upregulation of FXR level in human HepG2 cells at 1 to 10 uM for 16 hrs by Western blot analysis; format: functional, cell-based; conditions: dose 1-10 µM
In short: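 HepG2 cells treated for 16 h, washed, lysed on ice and centrifuged; protein quantified by BCA. Equal protein run on 12% SDS-PAGE and transferred to PVDF. Probed overnight at 4 °C with anti-FXR, […], anti-CYP7A1 or anti-BSEP antibody, then HRP secondary 1 h at 37 °C; ECL detection.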

[6] = Tmax in C57BL/6J mouse at 20 mg/kg, po measured upto 24 hrs by LC-MS analysis; format: ADME, organism-based; conditions: in vivo; in short: as §1
[7] = target: T1, Bile acid receptor (Homo sapiens) (UniProt Q96RI1); assay: Agonist activity at human FXR in HepG2 cells assessed as nuclear translocation at 1 uM for 16 hrs by immunofluorescence analysis; format: cell-based; conditions: filed as agonist
T1 sequence (whole entry): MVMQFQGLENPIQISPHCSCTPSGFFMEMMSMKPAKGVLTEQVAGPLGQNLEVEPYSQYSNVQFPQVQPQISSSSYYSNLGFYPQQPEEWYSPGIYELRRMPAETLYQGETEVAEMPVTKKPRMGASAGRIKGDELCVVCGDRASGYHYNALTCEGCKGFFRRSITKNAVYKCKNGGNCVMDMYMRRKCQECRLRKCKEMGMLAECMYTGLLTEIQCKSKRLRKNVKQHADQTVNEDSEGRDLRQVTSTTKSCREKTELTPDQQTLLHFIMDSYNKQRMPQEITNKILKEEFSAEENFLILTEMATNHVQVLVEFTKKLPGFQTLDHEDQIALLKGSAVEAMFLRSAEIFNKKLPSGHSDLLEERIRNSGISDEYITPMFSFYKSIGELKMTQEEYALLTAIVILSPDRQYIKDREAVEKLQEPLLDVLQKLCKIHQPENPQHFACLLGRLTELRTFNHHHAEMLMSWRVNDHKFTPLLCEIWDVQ

half-life [1] [h] | AUC(0-t) at 24 h [2] [ng·h/mL] | Cmax [3] [ng/mL] | Tmax [6] [h] | Activity [7] | SMILES | Activity [4] | Activity [5]
10.6 | 36100 | 2350 | 4.8 |  | O=C(O)c1cccc(NC(=O)N2CCC(OCc3c(-c4ccccc4OC(F)(F)F)noc3C3CC3)CC2)c1 | Non-Toxic | Active
 |  |  |  | Active | CC(C)c1onc(-c2c(Cl)cccc2Cl)c1COc1ccc(/C=C/c2cccc(C(=O)O)c2)c(Cl)c1 | Non-Toxic | 
